Key:
METTL3/14 = conditions: read-out: Km of SAM for METTL3/14; cited from earlier work
[1] = tested on: normal human cord blood CD34+ cells; assay: Colony-forming efficiency of cord blood CD34+ cells; type: cell-based; conditions: 1, 5 or 10 µM
Summary of the method: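 Human cord-blood CD34+ cells were plated in StemMACS HSC-CFU semi-solid medium with the test compound at the indicated concentrations or DMSO. Colonies were counted by microscopy 12–14 days after plating.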

primary murine AML cells = assay: Colony forming; type: cell-based, mouse; conditions: 1 μM
Summary of the method: (§1)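 Lineage-negative cells from wild-type mice or primary murine AML cells, 10,000 per well, were plated in triplicate wells of M3434 methylcellulose with 1 μM test compound. Colonies were counted after 7 days. Another 10,000 cells were then re-seeded and re-counted weekly through the 3rd replating.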

[2] = tested on: MOLM-13 and primary murine AML cells; assay: Flow cytometry of differentiation, cell cycle and apoptosis in AML cells; type: cell-based
Summary of the method: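 Human and/or mouse AML cells were exposed to DMSO or test compound and analysed at the indicated timepoints on an LSRFortessa. Myeloid differentiation was read by anti-mouse CD11b PE/Cy5 or anti-human CD11b PE staining. Apoptosis was read by Annexin V staining. Cell cycle was read by BrdU incorporation with FITC or APC BrdU flow kits.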

[3] = tested on: human AML patient derived xenografts (PDX); assay: Human AML patient derived xenograft; type: in vivo, mouse
normal haematopoiesis = assay: Toxicity on normal haematopoiesis in vivo; design: species or system mouse; conditions: 50 mg/kg daily for 14 days
[4] = tested on: panel of human AML cell lines; assay: Proliferation assay, AML cell line panel; type: cell-based; conditions: 0.04-50 μM, read on day 6
[5] = tested on: m6A peaks on poly-A+-enriched RNA, MOLM-13 cells; assay: m6A-meRIP-seq and meRIP-qPCR in MOLM-13 cells; type: cell-based, human
[6] = tested on: primary murine MLL-AF9/Flt3^Itd/+ AML; assay: Primary murine MLL-AF9/Flt3Itd/+ AML in vivo model; design: species or system mouse
[7] = tested on: SP1 and BRD4 protein levels, MOLM-13 cells; assay: Western blot of METTL3 biomarkers in MOLM-13; type: cell-based, human; conditions: MOLM-13, 72 hours
Summary of the method: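 MOLM-13 cells were exposed to DMSO or indicated concentrations of test compound for 72 h. Pellets were lysed in 50 mM Tris-HCl pH 8, 450 mM NaCl, 0.1% NP-40 and 1 mM EDTA, with 1 mM DTT and protease/phosphatase inhibitors. Immunoblots were probed with anti-SP1, N- and C-terminal anti-BRD4, and actin or GAPDH antibodies.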

panel of 468 kinases = assay: KINOMEscan kinase binding panel; conditions: 10 µM; inhibition = less than 50% control activity
[8] = biological target: METTL3/METTL14 heterodimer (Homo sapiens, UniProt Q86U44); assay: Surface plasmon resonance; type: binding; conditions: 50 µM SAM in running buffer
[9] = tested on: non-leukaemic haemopoietic cell line HPC7; type: cell-based
METTL16 = biological target: T1, METTL16 (Homo sapiens, UniProt Q86W50); assay: RNA methyltransferase RFMS activity assay; type: biochemical; conditions: dose-range, top concentration 120 μM
T1 sequence (Q86W50 1-562): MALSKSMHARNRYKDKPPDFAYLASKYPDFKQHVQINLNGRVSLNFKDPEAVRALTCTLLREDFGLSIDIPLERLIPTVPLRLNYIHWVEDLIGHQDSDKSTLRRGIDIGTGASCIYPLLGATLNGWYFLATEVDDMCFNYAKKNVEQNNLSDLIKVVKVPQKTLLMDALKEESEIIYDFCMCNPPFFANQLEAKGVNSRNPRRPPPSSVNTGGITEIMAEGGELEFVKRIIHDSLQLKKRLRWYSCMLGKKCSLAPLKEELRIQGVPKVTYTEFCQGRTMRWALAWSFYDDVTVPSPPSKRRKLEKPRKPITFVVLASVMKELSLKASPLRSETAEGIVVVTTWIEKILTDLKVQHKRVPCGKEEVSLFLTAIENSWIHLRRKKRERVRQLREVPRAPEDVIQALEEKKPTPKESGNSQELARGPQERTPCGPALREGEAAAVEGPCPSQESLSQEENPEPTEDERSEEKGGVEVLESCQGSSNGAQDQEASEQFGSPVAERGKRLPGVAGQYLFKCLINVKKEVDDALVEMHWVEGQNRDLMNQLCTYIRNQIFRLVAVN

[10] = tested on: m6A on poly-A+-enriched RNA, MOLM-13 cells; assay: RNA nucleoside quantification by mass spectrometry in MOLM-13; type: cell-based, human; conditions: MOLM-13, 24 hours
[11] = tested on: normal haematopoietic stem and progenitor cells (HSPCs); assay: Colony forming; type: cell-based, mouse; conditions: 1 μM, WT Lin- cells
Summary of the method: as §1

[12] = Pharmacokinetic analysis in mice; type: in vivo, mouse; conditions: single intra-peritoneal dose of 50 mg/kg, over 24h
MOLM-13 cells = assay: Polysome fractionation and RT-qPCR in MOLM-13 cells; type: cell-based, human
Summary of the method: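 MOLM-13 cells (5 × 10^7) were exposed to DMSO or 1 μM test compound for 72 h, then to 0.1 mg/ml cycloheximide for 5 min at 37 °C. Lysates were fractionated on a sucrose gradient. RNA from each fraction, or total RNA (RNeasy), was quantified by RT-qPCR in triplicate, normalised to GAPDH, using the standard-curve or comparative CT method.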

[13] = MOLM-13 and primary murine AML cells
[14] = murine or patient-derived AML cells from treated primary transplants

Sequence of METTL3/METTL14 heterodimer (Q86U44 whole entry): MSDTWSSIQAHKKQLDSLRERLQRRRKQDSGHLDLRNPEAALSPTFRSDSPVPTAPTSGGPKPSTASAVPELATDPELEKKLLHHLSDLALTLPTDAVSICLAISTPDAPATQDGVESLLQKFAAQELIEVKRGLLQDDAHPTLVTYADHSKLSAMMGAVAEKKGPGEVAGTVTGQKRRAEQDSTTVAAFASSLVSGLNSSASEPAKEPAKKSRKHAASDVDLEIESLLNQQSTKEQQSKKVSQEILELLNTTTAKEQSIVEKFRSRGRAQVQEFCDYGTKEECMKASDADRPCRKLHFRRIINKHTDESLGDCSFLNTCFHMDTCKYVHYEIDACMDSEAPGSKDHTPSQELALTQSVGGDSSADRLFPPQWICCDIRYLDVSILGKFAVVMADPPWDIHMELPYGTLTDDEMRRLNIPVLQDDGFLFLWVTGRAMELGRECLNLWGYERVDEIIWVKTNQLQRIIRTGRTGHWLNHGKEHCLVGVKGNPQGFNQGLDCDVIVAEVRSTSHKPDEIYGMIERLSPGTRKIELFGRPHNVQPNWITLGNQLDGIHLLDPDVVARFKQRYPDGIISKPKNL
Sequence of METTL3/METTL14 heterodimer (Q9HCE5 whole entry partner): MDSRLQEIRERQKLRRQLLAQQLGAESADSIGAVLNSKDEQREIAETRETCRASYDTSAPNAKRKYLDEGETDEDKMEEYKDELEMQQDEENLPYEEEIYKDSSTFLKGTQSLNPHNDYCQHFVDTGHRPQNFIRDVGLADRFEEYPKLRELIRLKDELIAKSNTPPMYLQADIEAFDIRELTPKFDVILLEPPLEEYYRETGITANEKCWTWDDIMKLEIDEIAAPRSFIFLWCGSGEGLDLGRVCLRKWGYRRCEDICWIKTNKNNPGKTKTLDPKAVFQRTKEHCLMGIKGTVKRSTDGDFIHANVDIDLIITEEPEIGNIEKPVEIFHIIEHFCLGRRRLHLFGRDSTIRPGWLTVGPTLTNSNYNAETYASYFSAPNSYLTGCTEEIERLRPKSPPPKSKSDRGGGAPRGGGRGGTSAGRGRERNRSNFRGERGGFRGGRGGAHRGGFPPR

C[S+](CC[C@H](N)C(=O)[O-])C[C@H]1O[C@@H](n2cnc3c(N)ncnc32)[C@H](O)[C@@H]1O (stereo partly shown) [SAM, S-adenosyl methionine]
Km (METTL3/14): 0.1 µM

O=C(NCc1cn2cc(CNCC3CCCCC3)ccc2n1)c1cc(=O)n2ccccc2n1 [STM2457]
colony-forming ability of normal human cord blood CD34+ cells [1]: did not affect
clonogenic potential of primary murine AML cells (primary murine AML cells): significantly reduced
apoptosis in human and mouse AML models ([2]; Annexin V, 1 µM): induced apoptosis
cell cycle (BrdU) [2, 13]: cell cycle arrest
myeloid differentiation (CD11b/Mac1) [2, 13]: significant myeloid differentiation
human CD45+ cells in bone marrow and spleen ([3]; 50 mg/kg): reduction of human CD45^+ cells in bone marrow and spleen
mouse lifespan in PDX ([3]; 50 mg/kg IP daily): significantly prolonged
toxicity and body weight in PDX mice ([3]; 50 mg/kg IP daily): no overt toxicity or effect on mouse body weight
engraftment and AML expansion in PDX ([3]; 50 mg/kg IP daily, 3 PDX models): impairment of engraftment and AML expansion
total m6A levels on poly-A+-enriched RNA in PDX bone marrow ([3]; 30 or 50 mg/kg): significantly reduced
bone marrow HSCs and early progenitors, peripheral blood counts, body weight (normal haematopoiesis): No significant changes
m6A levels on poly-A+-enriched RNA of healthy bone marrow (normal haematopoiesis): significantly reduced
proliferation of human AML cell line panel [4]: significant growth reduction in a concentration-dependent manner
m6A levels in METTL3-dependent substrates including HOXA10 and MYC (meRIP-qPCR) ([5]; MOLM-13, 1 µM, 24 or 48 hours): reduced m^6A levels
m6A peaks reduced upon treatment ([5]; MOLM-13, 1 μM, 48 hours, of 11,909 m6A peaks identified): 4,666
CD48+ intensity of L-GMP cells ([6]; 30 mg/kg): increased
engrafted AML cells in bone marrow ([6]; 30 mg/kg): reduction in the engrafted AML cells
spleen size ([6]; 30 mg/kg): reduction in spleen size
CD93+ and L-GMP leukaemia stem cell populations ([6]; bone marrow, PDX 50 mg/kg and murine model 30 mg/kg): significantly reduced
AML cells in peripheral blood after re-transplantation [6, 14]: marked decrease
lifespan after re-transplantation [6, 14]: significant lifespan prolongation
SP1 and BRD4 protein levels [7]: dose-dependent reduction
inhibitory effect on kinase panel (panel of 468 kinases): no inhibitory effect
binding mode with SAM in the SPR running buffer [8]: co-factor competitive binding mode
apoptosis in normal non-leukaemic haemopoietic cells ([9]; Annexin V, 1 µM): not in normal non-leukaemic haemopoietic cells
differentiation and cell cycle in HPC7 ([9]; non-leukaemic HPC7, 1 µM): the same effects were not identified
inhibition of METTL16 (METTL16): no inhibition
m6A on poly-A+-enriched RNA [10]: concentration-dependent reduction
other RNA modifications (m6Am, m6_2A, m7G) on poly-A+-enriched RNA [10]: No changes were detected
colony forming of normal haematopoietic stem and progenitor cells (HSPCs) [11]: no effect
half-life / exposure in vivo [12]: sufficient half-life
polysome profile (MOLM-13 cells; MOLM-13, 1μM, 72 hours): loss of high polysome fractions
overall RNA expression levels of BRD4 and SP1 (MOLM-13 cells; MOLM-13, RT-qPCR of total RNA): showed no alterations

Source: paper PMC7613134 (Nature, 2021)
